Results taken from ChEMBL document CHEMBL3585281, “Antibacterial Labdane Diterpenoids from Vitex vestita” (2015).
Converted amounts (≈) assume the structure as drawn. One block for each compound: values may come before it.

What was measured:
Assay type in all cases: functional
Enterococcus faecium [1] = experiment: Antibacterial activity against Enterococcus faecium N507 after 18 hrs by agar dilution method; settings: N507, 18 h
Summary of the method: (§1)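 Agar-dilution MIC against Gram-positive strains. Compounds in DMSO, geometric dilutions giving final 100−0.75 mg/L in Mueller Hinton agar. Strains grown 18 h at 37 °C in trypticase soy broth, diluted in sterile water, spotted by Steers inoculator (about 1000 UFC/spot). Plates incubated 18 h at 37 °C; DMSO blank; ofloxacin positive control. MIC = lowest concentration with no visible growth.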

Bacillus cereus [2] = experiment: Antibacterial activity against Bacillus cereus N190 after 18 hrs by agar dilution method; settings: N190, 18 h; summary of the method: as §1
Bacillus spizizenii = experiment: Antibacterial activity against Bacillus subtilis ATCC 6633 after 18 hrs by agar dilution method; settings: ATCC 6633, 18 h; summary of the method: as §1
Mammaliicoccus sciuri = experiment: Antibacterial activity against Staphylococcus sciuri N993 after 18 hrs by agar dilution method; settings: N993, 18 h; summary of the method: as §1
Staphylococcus aureus [3] = experiment: Antibacterial activity against Staphylococcus aureus ATCC 9144 oxford after 18 hrs by agar dilution method; summary of the method: as §1
Streptococcus agalactiae = experiment: Antibacterial activity against Streptococcus agalactiae CIP 103227 after 18 hrs by agar dilution method; settings: ATCC 13813, 18 h; summary of the method: as §1
Enterococcus durans = experiment: Antibacterial activity against Enterococcus durans CIP 104999 after 18 hrs by agar dilution method; settings: CIP 104999, 18 h; summary of the method: as §1
[4] = tested on: Staphylococcus lugdunensis; experiment: Antibacterial activity against Staphylococcus lugdunensis ATCC 43809 after 18 hrs by agar dilution method; settings: ATCC 43809, 18 h; summary of the method: as §1
Enterococcus faecium [5] = experiment: Antibacterial activity against Enterococcus faecium N490 after 18 hrs by agar dilution method; settings: N490, 18 h; summary of the method: as §1
HCT-116 [6] = experiment: Cytotoxicity against human HCT116 cells assessed as growth inhibition at 10^-6 M after 72 hrs by MTS assay relative to control; settings: HCT-116, 72 h, read-out: GI
Summary of the method: (§2)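 Cells from ATCC; HCT-116 grown in RPMI 1640 and MRC5 in DMEM, each with 10% FCS and 1% glutamine, 37 °C, 5% CO2. Seeded at 2.5 × 10^3 cells/well, cultured 24 h, then exposed to compounds at 1 and 10 μM final for 72 h. MTS read-out, absorbance 490 nm; percent index from treated/control OD490 × 100, three experiments.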

[7] = tested on: Staphylococcus haemolyticus; experiment: Antibacterial activity against Staphylococcus haemolyticus CIP 8156 after 18 hrs by agar dilution method; settings: CIP 8156, 18 h; summary of the method: as §1
Enterococcus faecalis [8] = experiment: Antibacterial activity against Enterococcus faecalis CIP 103214 after 18 hrs by agar dilution method; settings: CIP 103214, 18 h; summary of the method: as §1
Enterococcus faecalis [9] = experiment: Antibacterial activity against Enterococcus faecalis N520 after 18 hrs by agar dilution method; settings: N520, 18 h; summary of the method: as §1
Staphylococcus aureus [10] = experiment: Antibacterial activity against Staphylococcus aureus CIP 53154 after 18 hrs by agar dilution method; settings: CIP 53154, 18 h; summary of the method: as §1
Enterococcus faecalis [11] = experiment: Antibacterial activity against Enterococcus faecalis CIP 104676 after 18 hrs by agar dilution method; settings: CIP 104676, 18 h; summary of the method: as §1
Listeria monocytogenes [12] = experiment: Antibacterial activity against Listeria monocytogenes N836 after 18 hrs by agar dilution method; settings: N836, 18 h; summary of the method: as §1
HCT-116 [13] = experiment: Cytotoxicity against human HCT116 cells assessed as growth inhibition at 10^-5 M after 72 hrs by MTS assay relative to control; settings: HCT-116, 72 h, read-out: GI; summary of the method: as §2
Enterococcus faecium [14] = experiment: Antibacterial activity against Enterococcus faecium CIP 103014 after 18 hrs by agar dilution method; settings: CIP 103014, 18 h; summary of the method: as §1
Bacillus cereus [15] = experiment: Antibacterial activity against Bacillus cereus CIP 6624 after 18 hrs by agar dilution method; settings: CIP 6624, 18 h; summary of the method: as §1
Listeria monocytogenes [16] = experiment: Antibacterial activity against Listeria monocytogenes N851 after 18 hrs by agar dilution method; settings: N851, 18 h; summary of the method: as §1
Enterococcus avium = experiment: Antibacterial activity against Enterococcus avium CIP 104053 after 18 hrs by agar dilution method; settings: CIP 104053, 18 h; summary of the method: as §1
[17] = tested on: Staphylococcus epidermidis; experiment: Antibacterial activity against Staphylococcus epidermidis CIP 53124 after 18 hrs by agar dilution method; settings: CIP 53124, 18 h; summary of the method: as §1
Enterococcus gallinarum [18] = experiment: Antibacterial activity against Enterococcus gallinarum CIP 105985 after 18 hrs by agar dilution method; settings: CIP 105985, 18 h; summary of the method: as §1
Enterococcus faecalis [19] = experiment: Antibacterial activity against Enterococcus faecalis N518 after 18 hrs by agar dilution method; settings: N518, 18 h; summary of the method: as §1
Enterococcus faecium [20] = experiment: Antibacterial activity against Enterococcus faecium N733 after 18 hrs by agar dilution method; settings: N733, 18 h; summary of the method: as §1
Staphylococcus aureus [21] = experiment: Antibacterial activity against Staphylococcus aureus CIP 7625 after 18 hrs by agar dilution method; settings: CIP 7625, 18 h; summary of the method: as §1
Enterococcus hirae = experiment: Antibacterial activity against Enterococcus hirae CIP 5855 after 18 hrs by agar dilution method; settings: CIP 5855, 18 h; summary of the method: as §1
Enterococcus gallinarum [22] = experiment: Antibacterial activity against Enterococcus gallinarum N492 after 18 hrs by agar dilution method; settings: N492, 18 h; summary of the method: as §1
MRC5 [23] = experiment: Cytotoxicity against human MRC5 cells assessed as growth inhibition at 10^-5 M after 72 hrs by MTS assay relative to control; settings: MRC5, 72 h, read-out: GI; summary of the method: as §2
Enterococcus faecium [24] = experiment: Antibacterial activity against Enterococcus faecium CIP 107387 after 18 hrs by agar dilution method; settings: CIP 107387, 18 h; summary of the method: as §1
[25] = tested on: Enterococcus casseliflavus; experiment: Antibacterial activity against Enterococcus casseliflavus CIP 103018 after 18 hrs by agar dilution method; settings: CIP 103018, 18 h; summary of the method: as §1
Enterococcus faecalis [26] = experiment: Antibacterial activity against Enterococcus faecalis N491 after 18 hrs by agar dilution method; settings: N491, 18 h; summary of the method: as §1
Listeria monocytogenes [27] = experiment: Antibacterial activity against Listeria monocytogenes CIP 103575 after 18 hrs by agar dilution method; settings: CIP 103575, 18 h; summary of the method: as §1
Listeria innocua = experiment: Antibacterial activity against Listeria innocua E044 after 18 hrs by agar dilution method; settings: E044, 18 h; summary of the method: as §1
Enterococcus faecium [28] = experiment: Antibacterial activity against Enterococcus faecium N823 after 18 hrs by agar dilution method; settings: N823, 18 h; summary of the method: as §1
Staphylococcus aureus [29] = experiment: Antibacterial activity against Staphylococcus aureus CIP 53156 after 18 hrs by agar dilution method; settings: CIP 53156, 18 h; summary of the method: as §1
Staphylococcus aureus [30] = experiment: Antibacterial activity against Staphylococcus aureus CIP 5710 after 18 hrs by agar dilution method; settings: CIP 5710, 18 h; summary of the method: as §1
Bacillus cereus [31] = experiment: Antibacterial activity against Bacillus cereus N349 after 18 hrs by agar dilution method; settings: N349, 18 h; summary of the method: as §1
Listeria monocytogenes [32] = experiment: Antibacterial activity against Listeria monocytogenes N783 after 18 hrs by agar dilution method; settings: N783, 18 h; summary of the method: as §1
Staphylococcus aureus [33] = experiment: Antibacterial activity against Staphylococcus aureus ATCC 25923 after 18 hrs by agar dilution method; settings: ATCC 25923, 18 h; summary of the method: as §1
[34] = tested on: Staphylococcus saprophyticus; experiment: Antibacterial activity against Staphylococcus saprophyticus E260 after 18 hrs by agar dilution method; settings: E260, 18 h; summary of the method: as §1
[35] = tested on: Staphylococcus saprophyticus; experiment: Antibacterial activity against Staphylococcus saprophyticus CIP 76125 after 18 hrs by agar dilution method; settings: CIP 76125, 18 h; summary of the method: as §1
Corynebacterium striatum = experiment: Antibacterial activity against Corynebacterium striatum N840 after 18 hrs by agar dilution method; settings: N840, 18 h; summary of the method: as §1
[36] = tested on: Staphylococcus intermedius; experiment: Antibacterial activity against Staphylococcus intermedius N987 after 18 hrs by agar dilution method; settings: N987, 18 h; summary of the method: as §1
Enterococcus gallinarum [37] = experiment: Antibacterial activity against Enterococcus gallinarum N489 after 18 hrs by agar dilution method; settings: N489, 18 h; summary of the method: as §1
Staphylococcus aureus [38] = experiment: Antibacterial activity against Staphylococcus aureus CRBIP 2121 after 18 hrs by agar dilution method; settings: CRBIP 2121, 18 h; summary of the method: as §1
Staphylococcus aureus [39] = experiment: Antibacterial activity against Staphylococcus aureus CIP 483 after 18 hrs by agar dilution method; settings: CIP 483, 18 h; summary of the method: as §1
Bacillus cereus [40] = experiment: Antibacterial activity against Bacillus cereus N258 after 18 hrs by agar dilution method; settings: N258, 18 h; summary of the method: as §1
[41] = tested on: Enterococcus casseliflavus; experiment: Antibacterial activity against Enterococcus casseliflavus N487 after 18 hrs by agar dilution method; settings: N487, 18 h; summary of the method: as §1
MRC5 [42] = experiment: Cytotoxicity against human MRC5 cells assessed as growth inhibition at 10^-6 M after 72 hrs by MTS assay relative to control; settings: MRC5, 72 h, read-out: GI; summary of the method: as §2

MIC (Enterococcus faecium [1]): > 46 µM | MIC (Bacillus cereus [2]): 23 µM (≈ 8.06 µg/mL) | MIC (Bacillus spizizenii): 46 µM (≈ 16.1 µg/mL) | MIC (Mammaliicoccus sciuri): > 46 µM | MIC (Staphylococcus aureus [3]): > 46 µM | MIC (Streptococcus agalactiae): > 46 µM | MIC (Enterococcus durans): > 46 µM | MIC [4]: > 46 µM | MIC (Enterococcus faecium [5]): > 46 µM | MIC (Enterococcus faecalis [8]): > 46 µM | MIC (Enterococcus faecalis [9]): > 46 µM | MIC (Staphylococcus aureus [10]): > 46 µM | MIC (Enterococcus faecalis [11]): > 46 µM | MIC (Listeria monocytogenes [12]): > 46 µM | MIC (Enterococcus faecium [14]): > 46 µM | MIC (Bacillus cereus [15]): 46 µM (≈ 16.1 µg/mL) | MIC (Listeria monocytogenes [16]): > 46 µM | MIC (Enterococcus avium): > 46 µM | MIC [17]: > 46 µM | MIC (Enterococcus gallinarum [18]): > 46 µM | MIC (Enterococcus faecalis [19]): > 46 µM | MIC (Enterococcus faecium [20]): > 46 µM | MIC (Staphylococcus aureus [21]): > 46 µM | MIC (Enterococcus hirae): > 46 µM | MIC (Enterococcus gallinarum [22]): > 46 µM | MIC (Enterococcus faecium [24]): > 46 µM | MIC [25]: > 46 µM | MIC (Enterococcus faecalis [26]): > 46 µM | MIC (Listeria monocytogenes [27]): > 46 µM | MIC (Listeria innocua): > 46 µM | MIC (Enterococcus faecium [28]): > 46 µM | MIC (Staphylococcus aureus [29]): > 46 µM | MIC (Staphylococcus aureus [30]): > 46 µM | MIC (Bacillus cereus [31]): 46 µM (≈ 16.1 µg/mL) | MIC (Listeria monocytogenes [32]): > 46 µM | MIC (Staphylococcus aureus [33]): > 46 µM | MIC [34]: > 46 µM | MIC [35]: > 46 µM | MIC (Corynebacterium striatum): > 46 µM | MIC [36]: > 46 µM | MIC (Enterococcus gallinarum [37]): > 46 µM | MIC (Staphylococcus aureus [38]): > 46 µM | MIC (Staphylococcus aureus [39]): > 46 µM | MIC (Bacillus cereus [40]): 46 µM (≈ 16.1 µg/mL) | MIC [41]: > 46 µM
Compound: CC1(C)CCC[C@]2(C)[C@@H]1CC[C@]1(CO)O[C@@H](C3=CC(=O)OC3O)C[C@H]12 (some centres undefined)
inhibition of growth at 1 µM (HCT-116 [6]): 0% | MIC [7]: > 46 µM | inhibition of growth at 10 µM (HCT-116 [13]): 84% | inhibition of growth at 10 µM (MRC5 [23]): 92% | inhibition of growth at 1 µM (MRC5 [42]): 29%

Compound: C=C1C[C@@H](O)[C@H]2C(C)(C)CCC[C@]2(C)[C@H]1CCC1=CC(=O)OC1O (some centres undefined)
inhibition of growth at 1 µM (HCT-116 [6]): 0% | inhibition of growth at 10 µM (HCT-116 [13]): 38% | inhibition of growth at 10 µM (MRC5 [23]): 28% | inhibition of growth at 1 µM (MRC5 [42]): 5%
